Source: PubChem BioAssay (several laboratories)
Shown is part of a subset that was picked to be rich in hits.
S1P3 antag = S1P3 receptor antagonists, primary screen, cell-based; AID 485, 2006; 0.27% of 170,000 active; CHO S1P3 NFAT-BLA reporter, FRET fluorescence, antagonist mode; inhibition, % at 4.98 µM;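 active means inhibition above the plate cutoff, the mean inhibition of test wells on that plate plus 3 SD, cut at about 28% in these data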;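 further: cells challenged with S1P at its EC80 of 0.8 µM; blue over green emission ratio from cleaved BLA substrate after 4 h stimulation; 0% = S1P-stimulated wells and 100% = unstimulated DMSO-only wells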
Mdm2 ligase inh = MDM2-luciferase reporter signal enhancers, primary screen, MDM2 E3 ligase inhibitor project, cell-based, luminescence, 1536-well; E3 ubiquitin-protein ligase Mdm2 (Homo sapiens), Q00987; cell-based MDM2 ubiquitination luciferase reporter, 2 h; 0 = plate control, 100 = twice control, blank-subtracted; 0.11% of 210,000 active; AID 1230, 2008; signal enhancement, % at 5 µM;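 active means signal enhancement of 30% or more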;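 further: luminescence tracks abundance of the self-degrading MDM2-luciferase fusion protein; higher signal means inhibition of MDM2 E3 ligase activity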
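test system = mammalian cells stably expressing self-ubiquitinating, self-degrading MDM2 E3–luciferase fusion | quantity = 2000 cells/well | incubation = cell settling 4 h, compound treatment 2 h, both 37 °C | signal = luminescence with SteadyLite reagent, 15 min at room temperature | evaluation = % enhancement relative to plate controls after blank subtraction | benchmarks = plate controls and plate blanks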
L major viab = Leishmania major promastigote growth inhibition, primary screen; 9% of 200,000 active; inhibition, % at 10 µM; Leishmania major promastigotes, resazurin fluorescence viability; in the data active means inhibition above about 50%;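 further: promastigotes grown with compound for 44 hours at 28 °C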
S1P4 antagonist = S1P4 receptor antagonists, primary screen, cell-based; Sphingosine 1-phosphate receptor 4 (Homo sapiens), O95977; S1P4-expressing cells, antagonist mode, reporter read-out; inhibition, % at 4.98 µM; 0.26% of 220,000 active; in the data active means inhibition above about 29%;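 further: 0% = wells stimulated with agonist and 100% = vehicle wells without agonist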
Target sequence (O95977 whole entry, looked up): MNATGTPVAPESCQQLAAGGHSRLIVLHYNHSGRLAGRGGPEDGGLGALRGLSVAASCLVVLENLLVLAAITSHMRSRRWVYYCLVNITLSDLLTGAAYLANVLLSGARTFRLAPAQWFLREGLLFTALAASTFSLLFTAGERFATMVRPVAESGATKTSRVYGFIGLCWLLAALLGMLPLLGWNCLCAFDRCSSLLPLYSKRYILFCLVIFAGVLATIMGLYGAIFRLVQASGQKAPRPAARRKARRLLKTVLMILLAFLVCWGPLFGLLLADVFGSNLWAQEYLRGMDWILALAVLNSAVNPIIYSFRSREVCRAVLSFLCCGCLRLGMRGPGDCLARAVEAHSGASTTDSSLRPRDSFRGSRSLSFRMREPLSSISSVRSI
S1P4 ag = S1P4 receptor agonists, primary screen, cell-based; 0.35% of 220,000 active; activation, % at 4.98 µM; S1P4-expressing cell line, agonist reporter assay; Sphingosine 1-phosphate receptor 4 (Homo sapiens), O95977; AID 1509, 2009; in the data active means activation above about 11%;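 further: 0% = DMSO vehicle and 100% = reference agonist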
The depositor's hits bear a star; . = not tested or not shown; ! = a repeat was not active.

SMILES	S1P3 antag	Mdm2 ligase inh	L major viab	S1P4 antagonist	S1P4 ag
COc1ccc(-n2c(O)c(C(C)=NCCc3c[nH]c4ccccc34)c(=O)[nH]c2=O)cc1	2	-6	.	6	1
C=CCN1C(=O)NC(=O)/C(=C/c2ccc(N(C)C)c(Br)c2)C1=O	-27	-24	-2	-13	-2
CC1(C)C2CC=C(CN3CCOCC3)C1C2 (stereo not drawn)	3	12	64*	-7	0
CC1CCC(C(C)C)C(OC(=O)COC(=O)c2ccccc2N)C1 (stereo not drawn)	1	-1	55*	-3	-1
CN1c2ccc([N+](=O)[O-])cc2CC2(C(=O)NC(=O)N(c3ccccc3)C2=O)C1c1ccccc1 (stereo not drawn)	-3	-6	58*	-6	5
CCOc1ccc([N+](=O)[O-])cc1CNCCc1ccccc1	12	-6	96*	-6	1
C=CCn1c(O)c(C(CC)=NCCN2CCN(C(=S)NC)CC2)c(=O)[nH]c1=O	-1	-26	.	-18	1
COc1ccc(CN2CCCC(C(=O)c3ccccc3SC)C2)cc1O (stereo not drawn)	7	-3	63*	-17	0
N#CSCC(=O)N1c2ccccc2CCc2ccccc21	-21	19	96*	6	1
CCN1CCC2(CCNC2)C1 (stereo not drawn)	17	-1	-8	-18	-1
CC12CN3CC(C)(CN(C1)C3c1cccs1)C2O (stereo not drawn)	-17	4	-7	6	2
COC(=O)N(C)c1ccc(C(O)(C(=O)OC)C(F)(F)F)cc1 (stereo not drawn)	-3	-3	87*	-26	1
O=C(CN1C2CCC1CC(O)(c1cccnc1)C2)Nc1ccc2c(c1)OCO2 (stereo not drawn)	-13	-2	90*	-16	0
COc1ccc(CCNCc2ccncc2)cc1OC	.	-16	51*	-3	2
COc1cccc(C(=O)C2CCCN(Cc3cccc4c3OCO4)C2)c1 (stereo not drawn)	-5	-2	10	-9	2
O=c1[nH]c(=S)n(C2CC2)c(O)c1/C=N/Nc1ccccc1	-7	-6	89*	-11	1
CCCCCCn1c(=O)c(C(=O)Nc2nc(CC(=O)OCC)cs2)c(O)c2ccccc21	-16	0	.	-7	0
CCOC(=O)C1(CCc2ccccc2)CCN(C2CCSCC2)CC1	2	-5	88*	-15	1
Cc1cccc(N=Cc2c(O)n(-c3ccccc3C)c(=O)[nH]c2=O)c1	.	-4	-3	9	-4
CCOC(C(=O)OCCCN(CC)CC)(c1ccccc1)c1ccccc1	.	-14	100*	9	0
CCOC(=O)C1(CCOc2ccccc2)CCN(Cc2ccc(C)s2)CC1	11	-4	81*	-12	2
O=c1[nH]c(=O)n(C2CCCCCC2)c(O)c1C=NCCCN1CCOCC1	-6	-14	89*	-19	0
O=C(N/N=C/c1c(O)n(Cc2ccco2)c(=O)[nH]c1=O)c1ccccc1O	6	-11	.	-4	0
CN1CCN(Cc2nc3ccccc3n2C)CC1	-18	-6	-8	7	1
COc1ccc(OCC(=O)N2CCN(Cc3c[nH]c4ccccc34)CC2)cc1	10	-4	-1	-20	-1
SMILES	S1P3 antag	Mdm2 ligase inh	L major viab	S1P4 antagonist	S1P4 ag
CNCCCc1ccccc1	.	0	-5	-13	0
Cc1nn(Cc2ccccc2Cl)c(Cl)c1C(=O)OCC(=O)NC(=O)NC1CCCCC1	-2	-7	52*	-6	0
Cc1[nH]c2ccccc2c1C(=O)C(=O)N1CC2CC(C1)c1cccc(=O)n1C2 (stereo not drawn)	9	-15	-4	-2	1
CN(C)CCOC(=O)c1cn(Cc2ccccc2)c2ccccc12	.	-25	100*	-1	0
Nc1c2c(nc3sc4c(c13)CCCCC4)CCCC2	6	-3	93*	-8	1
CCOc1ccc(C(=O)OC2CC3CCC(C2)N3C)cc1 (stereo not drawn)	10	4	72*	8	1
Cc1ccccc1-n1c(O)c(C=Nc2ccc(N(C)C)cc2)c(=O)[nH]c1=O	-23	-12	58*	3	0
CC(C)NS(=O)(=O)c1ccc(OCC(=O)N2CCN(C)CC2)cc1	-32	-12	-6	-2	0
O=P(O)(Oc1ccccc1)OC(c1ccccc1)C(F)(F)C(F)(F)F (stereo not drawn)	-5	-5	-4	-8	3
CCCCCCN1CCN(c2ccc(Cl)cc2)CC1	-19	-5	82*	-4	-2
CN(CC1COc2ccccc2O1)c1nc(-c2cccnc2)nc2ccccc12 (stereo not drawn)	26	-20	69*	3	1
COc1ccc2[nH]cc(CCN(C)C)c2c1	-14	-2	-2	0	3
CCc1ccc(CNCCc2ccc(F)cc2)cc1	-17	-5	9	-8	0
Cc1cccc(OCC(=O)N2CCN(Cc3ccc4c(c3)OCO4)CC2)c1	6	-3	83*	-1	0
Cc1cccc(NP(=O)(Oc2ccccc2F)Oc2ccccc2F)c1C	-7	-6	80*	20	1
O=C1Nc2ccccc2/C1=C/c1cnc[nH]1	.	-14	98*	-17	1
CCCCC(=O)N/N=C/c1c(O)n(CCCC)c(=S)[nH]c1=O	-10	-11	.	-17	1
CCc1ccc(CN2CCN(Cc3ccc(SC)cc3)CC2)cc1	-4	-43	89*	-3	-1
Cc1nnc2n1-c1ccc(Cl)cc1C(c1ccccc1)=NC2	-23	.	.	-2	2
CCC(C)n1c(O)c(/C=N/Nc2ccccc2)c(=O)[nH]c1=S (stereo not drawn)	-5	-20	81*	-11	0
C/C(=N\N1CCN(C)CC1)c1c(O)n(Cc2ccccc2)c(=O)[nH]c1=O	-7	-12	-8	0	2
CCCCC(=O)N/N=C/c1c(O)n(C2CC2)c(=S)[nH]c1=O	-3	1	98*	-13	-2
O=C(c1ccc2c3c(cccc13)CC2)C1CCCN(CC2CC2)C1 (stereo not drawn)	2	-3	99*	-8	1
Cc1cc2c(C(C)C)c(O)c(O)c(C=O)c2c(O)c1-c1c(C)cc2c(C(C)C)c(O)c(O)c(C=O)c2c1O	15	.	-13	32*!	1
Cn1c(NN=O)nc2ccccc21	13	-7	97*	3	2
O=c1[nH]c(=O)n(CC2CCCO2)c(O)c1/C=C1\C=Nc2ccccc21 (stereo not drawn)	4	-1	2	1	2
C=CC1CN2CCC1CC2c1[nH]c2ccccc2c1CCO (stereo not drawn)	-5	1	0	-1	0
